In ChEMBL document CHEMBL2021862, “5-imino-1,2,4-thiadiazoles: first small molecules as substrate competitive inhibitors of glycogen synthase kinase 3” (J Med Chem, 2012):
Calls of active or inactive are those of the source. The rule behind the calls is not given here.

Molecular target: Glycogen synthase kinase-3 beta (Homo sapiens, UniProt P49841)
Assay: Competitive inhibition of human recombinant GSK3beta at 12.5 to 100 uM after 30 mins by Michaelis-Menten equation in presence of 1 uM ATP
In short: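 Lineweaver–Burk kinetics on human recombinant GSK-3β. GS-2 substrate was varied from 12.5 to 100 μM against inhibitor at 0.5–2.5 μM, with ATP held at 1 μM. Luminescent kinase read-out. Each point is the mean of two experiments, each run in duplicate.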

Chain of Glycogen synthase kinase-3 beta (P49841 whole entry, looked up): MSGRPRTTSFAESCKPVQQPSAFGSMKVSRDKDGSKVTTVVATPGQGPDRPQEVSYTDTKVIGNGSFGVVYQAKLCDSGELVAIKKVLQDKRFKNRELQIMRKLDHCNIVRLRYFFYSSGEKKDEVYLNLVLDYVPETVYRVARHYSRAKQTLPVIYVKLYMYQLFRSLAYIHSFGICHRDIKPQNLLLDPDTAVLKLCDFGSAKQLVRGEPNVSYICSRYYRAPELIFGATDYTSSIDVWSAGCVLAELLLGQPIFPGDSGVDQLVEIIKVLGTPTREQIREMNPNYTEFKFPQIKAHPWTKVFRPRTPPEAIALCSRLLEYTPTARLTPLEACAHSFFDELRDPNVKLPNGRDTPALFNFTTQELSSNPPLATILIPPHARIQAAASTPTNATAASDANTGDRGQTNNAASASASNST

## H-YRRAAVPPSPSLSRHSSPHQAEDEEE-OH
  inhibition: Active
